We go through 21 molecules from ChEMBL document CHEMBL1144010, “Synthesis and in vitro opioid receptor functional antagonism of analogues of the selective kappa opioid receptor antagonist (3R)-7-hydroxy-N-((1S)-1-{[(3R,4R)-4-(3-hydroxyphenyl)-3,4-dimethyl-1-piperidinyl]methyl}-2-methylpropyl)-1,2,3,4-tetrahydro-3-isoquinolinecarboxamide (JDTic)” (J Med Chem, 2008).

The target in test [1] is Mu-type opioid receptor (Homo sapiens) (UniProt P35372). As to the kind of experiment: Antagonist activity at human cloned mu opioid receptor expressed in CHO cells assessed as inhibition of DAMGO-stimulated [35S]GTPgammaS binding. It counts as functional, cell-based. In short, it runs like this:
(§1)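 Agonist concentration-response curves for stimulated [35S]GTPγS binding are run with and without a single concentration of test compound. Ke = [L]/(DR−1), where DR is the ratio of agonist EC50 with and without compound.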

In test [2] the target is Delta-type opioid receptor (Homo sapiens) (UniProt P41143). As to the kind of experiment: Antagonist activity at human cloned delta opioid receptor expressed in CHO cells assessed as inhibition of DPDPE-stimulated [35S]GTP-gamma-S binding. It counts as functional, cell-based. In short, it runs like this: as §1
Chain of Delta-type opioid receptor (Homo sapiens) (P41143 whole entry): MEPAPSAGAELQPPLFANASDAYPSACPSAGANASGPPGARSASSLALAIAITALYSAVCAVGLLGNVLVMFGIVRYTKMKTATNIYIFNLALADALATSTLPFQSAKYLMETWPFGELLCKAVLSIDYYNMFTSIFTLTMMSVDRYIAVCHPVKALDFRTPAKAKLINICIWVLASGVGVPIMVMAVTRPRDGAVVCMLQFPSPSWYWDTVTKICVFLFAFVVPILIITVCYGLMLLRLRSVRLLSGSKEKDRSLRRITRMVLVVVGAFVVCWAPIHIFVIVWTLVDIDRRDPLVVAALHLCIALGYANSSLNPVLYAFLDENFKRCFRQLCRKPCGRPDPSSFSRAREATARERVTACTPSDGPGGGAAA
Test [3] deals with Kappa-type opioid receptor (Homo sapiens) (UniProt P41145). Briefly: Antagonist activity at human cloned kappa opioid receptor expressed in CHO cells assessed as inhibition of U69593-stimulated [35S]GTP-gamma-S binding. Type of test: functional, cell-based. In short, it runs like this:
as §1

Test [4] relates to CHO. Briefly: Selectivity for human cloned kappa opioid receptor over human cloned mu opioid receptor expressed in CHO cells. Type of test: cell-based.
Test [5] has as its system CHO. Briefly: Selectivity for human cloned kappa opioid receptor over human cloned delta opioid receptor expressed in CHO cells. It counts as cell-based.

Chain of Kappa-type opioid receptor (Homo sapiens) (P41145 whole entry): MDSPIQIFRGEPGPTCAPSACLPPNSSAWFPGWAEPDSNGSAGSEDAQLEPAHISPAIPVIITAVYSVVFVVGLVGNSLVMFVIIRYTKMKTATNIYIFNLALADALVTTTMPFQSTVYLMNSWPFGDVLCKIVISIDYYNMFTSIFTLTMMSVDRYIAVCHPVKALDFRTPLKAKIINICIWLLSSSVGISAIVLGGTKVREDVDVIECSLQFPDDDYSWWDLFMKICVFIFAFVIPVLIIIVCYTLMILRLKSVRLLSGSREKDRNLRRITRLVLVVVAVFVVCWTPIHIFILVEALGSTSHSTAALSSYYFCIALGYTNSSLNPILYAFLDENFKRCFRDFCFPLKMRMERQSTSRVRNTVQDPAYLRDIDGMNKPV
Chain of Mu-type opioid receptor (Homo sapiens) (P35372 whole entry): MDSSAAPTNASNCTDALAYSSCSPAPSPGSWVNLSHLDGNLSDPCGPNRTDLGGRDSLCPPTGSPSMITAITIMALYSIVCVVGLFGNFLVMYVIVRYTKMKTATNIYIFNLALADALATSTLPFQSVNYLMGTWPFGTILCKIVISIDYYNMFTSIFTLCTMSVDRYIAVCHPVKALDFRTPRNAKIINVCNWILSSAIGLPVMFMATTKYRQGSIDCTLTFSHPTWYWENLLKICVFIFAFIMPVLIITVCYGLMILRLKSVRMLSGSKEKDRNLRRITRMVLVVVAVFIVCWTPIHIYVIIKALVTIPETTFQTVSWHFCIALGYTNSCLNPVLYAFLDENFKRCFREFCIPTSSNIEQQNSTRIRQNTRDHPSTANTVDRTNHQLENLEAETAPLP

As for `CC(C)[C@@H](CN1CC[C@@](C)(c2cccc(O)c2)[C@@H](C)C1)NC(=O)CN1CCc2ccc(O)cc2C1`, the Ke in test [1] amounted to 9.2 nM; in test [2], 177 nM; in test [3] it was 23.5 nM. For the same molecule, the Ratio Ke with CHO [4] is 0.4; with CHO [5], 7.5.
Regarding `CC(C)[C@@H](CN1CC[C@@](C)(c2cccc(O)c2)[C@@H](C)C1)NC(=O)c1c[nH]c2cc(O)ccc12`, the results for the Ke in test [1], in test [2] and in test [3] were 4.8 nM, 224 nM and 4.5 nM, respectively. Moreover, the Ratio Ke was 1.1 with CHO [4] and 50 in the test with CHO [5].
On to `COc1ccc2cc(C(=O)N[C@H](CN3CC[C@@](C)(c4cccc(O)c4)[C@@H](C)C3)C(C)C)cnc2c1`, for which the Ke in test [1] worked out at 19.5 nM; in test [2], 158 nM; in test [3], 11.4 nM. Moreover, the Ratio Ke in the test on CHO [4] worked out at 1.7; with CHO [5], 14.
Regarding `CC(=O)Nc1ccc2c(c1)CN[C@@H](C(=O)N[C@H](CN1CC[C@@](C)(c3cccc(O)c3)[C@@H](C)C1)C(C)C)C2`, the Ke in test [1] is 11 nM; in test [2], 555 nM; in test [3] it was 1.4 nM. In addition, the Ratio Ke in the test on CHO [4] was 7.9; with CHO [5] it was 396.
On the same counts, the results for `CC(C)[C@@H](CN1CC[C@@](C)(c2cccc(O)c2)[C@@H](C)C1)NC(=O)CN1CCc2cc(O)ccc2C1` are 21.4 nM, 408 nM, 3.9 nM, 5.5 and 105.
On the same counts, the results for `COc1ccc2cc(C(=O)N[C@H](CN3CC[C@@](C)(c4cccc(O)c4)[C@@H](C)C3)C(C)C)[nH]c2c1` are 13.7 nM, 282 nM, 10.9 nM, 1.3 and 26.
`COc1ccc2c(c1)CN(CC(=O)N[C@H](CN1CC[C@@](C)(c3cccc(O)c3)[C@@H](C)C1)C(C)C)CC2`: the Ke was 17.7 nM in test [1], 51.7 nM in test [2] and 16.8 nM in test [3]. The Ratio Ke with CHO [4] came out at 1; in the test with CHO [5], 3.
On the same counts, the results for `CC(C)[C@@H](CN1CC[C@@](C)(c2cccc(O)c2)[C@@H](C)C1)NC(=O)c1cnc2cc(O)ccc2c1` are 48 nM, 229 nM, 9.3 nM, 5.2 and 25.
Regarding `COc1ccc2nc(C(=O)N[C@H](CN3CC[C@@](C)(c4cccc(O)c4)[C@@H](C)C3)C(C)C)[nH]c2c1`, the Ke in test [1] was 8.5 nM; in test [2], 102 nM; in test [3] it was 28.4 nM. Moreover, the Ratio Ke in the test on CHO [4] was determined as 0.3; with CHO [5], 3.6.
In the case of `CC(C)[C@@H](CN1CC[C@@](C)(c2cccc(O)c2)[C@@H](C)C1)NC(=O)[C@H]1Cc2ccc([N+](=O)[O-])cc2CN1`, the Ke in test [1] is 7.9 nM; in test [2], 65 nM; in test [3] it was 6.4 nM. The figures for the Ratio Ke with CHO [4] and in the test with CHO [5] were 1.2 and 10, respectively.
Consider `CC(C)[C@@H](CN1CC[C@@](C)(c2cccc(O)c2)[C@@H](C)C1)NC(=O)c1nc2ccc(O)cc2[nH]1`, for which the results for the Ke in test [1], in test [2] and in test [3] were 15.6 nM, 290 nM and 22.4 nM, respectively. Moreover, the Ratio Ke came to 0.7 in the test on CHO [4] and 13 in the test with CHO [5].
On the same counts, the results for `CC[C@H](C)[C@@H](CN1CC[C@@](C)(c2cccc(O)c2)[C@@H](C)C1)NC(=O)[C@H]1Cc2ccc(O)cc2CN1` are 3 nM, 24 nM, 0.03 nM, 100 and 800.
Take `CC(C)CCN(CCN1CC[C@@](C)(c2cccc(O)c2)[C@@H](C)C1)C(=O)[C@H]1Cc2ccc(O)cc2CN1`: the Ke in test [1] was found to be 0.5 nM; in test [2], 9.3 nM; in test [3], 1.2 nM. In addition, the figures for the Ratio Ke in the test with CHO [4] and in the test on CHO [5] were 0.4 and 8, respectively.
On to `CC(C)[C@@H](CN1CC[C@@](C)(c2cccc(O)c2)[C@@H](C)C1)NC(=O)[C@H]1Cc2ccccc2CN1`, for which the Ke in test [3] is 56 nM.
As for `COc1ccc2c(c1)CN[C@@H](C(=O)N[C@H](CN1CC[C@@](C)(c3cccc(O)c3)[C@@H](C)C1)C(C)C)C2`, the Ke in test [1] was 51.4 nM; in test [2], 118 nM; in test [3], 0.06 nM. Moreover, the Ratio Ke with CHO [4] is 857; in the test on CHO [5], 1980.
`COc1ccc2c(c1)CCN(CC(=O)N[C@H](CN1CC[C@@](C)(c3cccc(O)c3)[C@@H](C)C1)C(C)C)C2`: the values for the Ke in test [1], in test [2] and in test [3] were 11.4 nM, 76 nM and 26 nM, respectively. Also, the Ratio Ke with CHO [4] turned out to be 0.4; with CHO [5], 3.
On to `CC(C)[C@@H](CN1CC[C@@](C)(c2cccc(O)c2)[C@@H](C)C1)NC(=O)[C@H]1Cc2ccc(O)cc2CN1`, for which the results for the Ratio Ke in the test with CHO [4] and with CHO [5] were 1250 and 3800, respectively.
On to `CC(C)[C@@H](CN1CC[C@@](C)(c2cccc(O)c2)[C@@H](C)C1)NC(=O)[C@H]1Cc2ccc(N)cc2CN1`, for which the values for the Ke in test [1], in test [2] and in test [3] were 12.6 nM, 373 nM and 0.2 nM, respectively. Besides, the Ratio Ke in the test with CHO [4] was 63; with CHO [5] it was 1860.
On to `CC(C)[C@@H](CN1CC[C@@](C)(c2cccc(O)c2)[C@@H](C)C1)NC(=O)c1cc2ccc(O)cc2[nH]1`, for which the Ke in test [1] was found to be 23.8 nM; in test [2], 97 nM; in test [3], 34.1 nM. Further, the results for the Ratio Ke in the test on CHO [4] and in the test on CHO [5] were 0.7 and 3, respectively.
With `CC(C)CN(CCN1CC[C@@](C)(c2cccc(O)c2)[C@@H](C)C1)C(=O)[C@H]1Cc2ccc(O)cc2CN1`, the Ke was determined as 1 nM in test [1], 39 nM in test [2] and 1.9 nM in test [3]. Also, the Ratio Ke in the test with CHO [4] turned out to be 0.5; in the test on CHO [5], 21.
On the same counts, the results for `CC(C)[C@@H](CN1CC[C@@](C)(c2cccc(O)c2)[C@@H](C)C1)NC(=O)[C@H]1Cc2ccc(NS(C)(=O)=O)cc2CN1` are 17.7 nM, 106 nM, 4 nM, 4.4 and 27.
